# Reference: PMC9055986 (RSC Advances, 2020)
# How the values were obtained:
# PARP-1 = PARP-1 (Homo sapiens, UniProt P09874); experiment: In vitro PARP-1 inhibitory assay; type: biochemical; settings: IC50 (nM), in vitro inhibitory activity against PARP-1; mean ± S.E.M., n = 3
# MCF-7 cells [1] = experiment: Cell cycle analysis; type: cell-based; settings: for cell cycle arrest: MCF-7 cell line, in words; for DNA content% % G0–G1 / DNA content% % G2–M / DNA content% % Pre G1 / DNA content% % S: MCF-7 cells, 10 μg mL^−1, 24 h
# MCF-7 cells [2] = experiment: Annexin V-FITC apoptosis assay; type: cell-based; settings: 2.5 μM, 24 h, Annexin V and PI double staining
# Summary of the method: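 MCF-7 cells exposed to test compound (2.5 μM) for 24 h, then double-stained with Annexin V-FITC and propidium iodide. Stained cells were detected by flow cytometry, and the percentage of apoptotic cells was determined.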
# Sequence of PARP-1 (P09874 whole entry): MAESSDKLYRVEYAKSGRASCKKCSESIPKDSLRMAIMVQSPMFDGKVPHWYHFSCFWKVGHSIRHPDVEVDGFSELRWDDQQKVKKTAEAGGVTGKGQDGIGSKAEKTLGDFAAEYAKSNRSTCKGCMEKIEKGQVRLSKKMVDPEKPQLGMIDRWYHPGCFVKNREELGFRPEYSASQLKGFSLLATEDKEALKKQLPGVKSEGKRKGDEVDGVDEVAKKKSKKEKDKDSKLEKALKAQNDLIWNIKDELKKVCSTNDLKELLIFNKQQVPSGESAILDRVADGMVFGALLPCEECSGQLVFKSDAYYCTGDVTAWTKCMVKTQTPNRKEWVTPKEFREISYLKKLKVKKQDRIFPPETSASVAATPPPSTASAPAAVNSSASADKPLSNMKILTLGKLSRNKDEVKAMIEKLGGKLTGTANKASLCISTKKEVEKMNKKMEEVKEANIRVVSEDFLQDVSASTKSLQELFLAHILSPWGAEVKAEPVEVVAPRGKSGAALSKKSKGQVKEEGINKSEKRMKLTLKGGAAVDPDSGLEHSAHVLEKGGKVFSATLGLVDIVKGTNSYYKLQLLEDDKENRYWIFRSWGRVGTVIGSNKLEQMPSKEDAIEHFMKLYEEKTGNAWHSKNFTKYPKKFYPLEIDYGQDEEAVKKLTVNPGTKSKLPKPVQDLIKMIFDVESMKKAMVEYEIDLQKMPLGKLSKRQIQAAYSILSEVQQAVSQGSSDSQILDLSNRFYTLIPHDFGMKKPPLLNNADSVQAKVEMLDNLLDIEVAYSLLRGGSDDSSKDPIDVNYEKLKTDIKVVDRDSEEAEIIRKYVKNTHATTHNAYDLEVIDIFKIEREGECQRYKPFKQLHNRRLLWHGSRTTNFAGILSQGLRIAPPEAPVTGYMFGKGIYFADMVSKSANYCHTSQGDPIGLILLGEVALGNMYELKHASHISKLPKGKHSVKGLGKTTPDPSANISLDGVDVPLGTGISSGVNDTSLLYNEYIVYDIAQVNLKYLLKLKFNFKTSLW
Compound,IC50 (PARP-1),cell cycle arrest (MCF-7 cells [1]),DNA content% % G0–G1 (MCF-7 cells [1]),DNA content% % G2–M (MCF-7 cells [1]),DNA content% % Pre G1 (MCF-7 cells [1]),DNA content% % S (MCF-7 cells [1]),Apoptosis Total (MCF-7 cells [2])
"O=c1c2ccccc2nc(NN=Cc2ccc(O)cc2)n1-c1ccccc1 [Compound 13b, 2-(2-(4-Hydroxybenzylidene)hydrazinyl)-3-phenylquinazolin-4(3H)-one]",44.2 ± 3.12 nM,,,,,,
"COc1ccccc1C=NNc1nc2ccccc2c(=O)n1-c1ccccc1 [Compound 13c, 2-(2-(2-Methoxybenzylidene)hydrazinyl)-3-phenylquinazolin-4(3H)-one]",45.6 ± 2.86 nM,,,,,,
"CN[C@@H]1C[C@H]2O[C@@](C)([C@@H]1OC)n1c3ccccc3c3c4c(c5c6ccccc6n2c5c31)C(=O)NC4 [Stauroporine, reference compound]",,,37.19%,36.59%,,26.22%,31.74%

# Second part, led by results:
IC50 (PARP-1),Compound,cell cycle arrest (MCF-7 cells [1]),DNA content% % G0–G1 (MCF-7 cells [1]),DNA content% % G2–M (MCF-7 cells [1]),DNA content% % Pre G1 (MCF-7 cells [1]),DNA content% % S (MCF-7 cells [1]),Apoptosis Total (MCF-7 cells [2])
56 ± 2.95 nM,"COC(=O)c1ccc(NC(=O)Cn2c(=S)n(-c3ccccc3)c(=O)c3ccccc32)cc1 [Compound 6a, Methyl 4-(2-(4-oxo-3-phenyl-2-thioxo-3,4-dihydroquinazolin-1(2H)-yl)acetamido)benzoate]",,,,,,
64.7 ± 3.38 nM,"CC(=O)c1ccc(NC(=O)Cn2c(=S)n(-c3ccccc3)c(=O)c3ccccc32)cc1 [Compound 6b, N-(4-Acetylphenyl)-2-(4-oxo-3-phenyl-2-thioxo-3,4-dihydroquinazolin-1(2H)-yl)acetamide]",,,,,,
32.5 ± 2.64 nM,"COc1ccc(-c2cc(-c3ccc(NC(=O)CSc4nc5ccccc5c(=O)n4-c4ccccc4)cc3)nc(N)c2C#N)cc1 [Compound 8a, N-(4-(6-Amino-5-cyano-4-(4-methoxyphenyl)pyridin-2-yl)phenyl)-2-((4-oxo-3-phenyl-3,4-dihydroquinazolin-2-yl)thio)acetamide]",,,,,,
39.1 ± 3.89 nM,"COC(=O)c1ccc(NC(=O)CNNc2nc3ccccc3c(=O)n2-c2ccccc2)cc1 [Compound 12a, Methyl 4-(2-(2-(4-oxo-3-phenyl-3,4-dihydroquinazolin-2-yl)hydrazinyl)acetamido)benzoate]",cell growth arrest at the G2/M phase,38.51%,38.06%,26.55%,23.43%,
27.9 ± 3.45 nM,"NS(=O)(=O)c1ccc(NC(=O)CNNc2nc3ccccc3c(=O)n2-c2ccccc2)cc1 [Compound 12c, 2-(2-(4-Oxo-3-phenyl-3,4-dihydroquinazolin-2-yl)hydrazinyl)-N-(4-sulfamoylphenyl)-acetamide]",cell growth arrest at the G2/M phase,43.28%,23.49%,19.31%,33.23%,
